In ChEMBL document CHEMBL2311431, “Synthesis and biological evaluation of some 5-arylidene-2-(1,3-thiazol-2-ylimino)-1,3-thiazolidin-4-ones as dual anti-inflammatory/antimicrobial agents” (Bioorg Med Chem, 2013):
Values after ≈ are worked out from the molar mass of the structure shown. Active and inactive are the calls of the source. No cut-off for these calls is given here.

What was measured:
Mus musculus [1] = assay: Acute toxicity in AKR mouse up to 0.5 mmol/kg, ip; assay type: organism-based; conditions: in vivo
Mus musculus [2] = assay: Antiinflammatory activity in AKR mouse assessed as inhibition of carrageenan-induced paw edema at 0.01 mmol/kg, ip measured after 3.5 hrs of carrageenan-challenge; assay type: functional
How it was run: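 AKR mice of both sexes (pregnant females excluded), 6-10 per group, fasted during the experiment. Edema induced by intradermal 0.05 mL of 2% carrageenin into the right hind paw. Compound given at 0.01 mmol/kg ip, suspended in water with Tween-80, at the same time as carrageenin.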

[3] = molecular target: T1, Prostaglandin G/H synthase 1 (Ovis aries) (UniProt P05979); assay: Inhibition of ovine COX1 assessed as inhibition of PGF2a production by enzyme immunoassay; design: concentration or dose not given beside the values; conditions: concentration not given here
T1 sequence (whole entry): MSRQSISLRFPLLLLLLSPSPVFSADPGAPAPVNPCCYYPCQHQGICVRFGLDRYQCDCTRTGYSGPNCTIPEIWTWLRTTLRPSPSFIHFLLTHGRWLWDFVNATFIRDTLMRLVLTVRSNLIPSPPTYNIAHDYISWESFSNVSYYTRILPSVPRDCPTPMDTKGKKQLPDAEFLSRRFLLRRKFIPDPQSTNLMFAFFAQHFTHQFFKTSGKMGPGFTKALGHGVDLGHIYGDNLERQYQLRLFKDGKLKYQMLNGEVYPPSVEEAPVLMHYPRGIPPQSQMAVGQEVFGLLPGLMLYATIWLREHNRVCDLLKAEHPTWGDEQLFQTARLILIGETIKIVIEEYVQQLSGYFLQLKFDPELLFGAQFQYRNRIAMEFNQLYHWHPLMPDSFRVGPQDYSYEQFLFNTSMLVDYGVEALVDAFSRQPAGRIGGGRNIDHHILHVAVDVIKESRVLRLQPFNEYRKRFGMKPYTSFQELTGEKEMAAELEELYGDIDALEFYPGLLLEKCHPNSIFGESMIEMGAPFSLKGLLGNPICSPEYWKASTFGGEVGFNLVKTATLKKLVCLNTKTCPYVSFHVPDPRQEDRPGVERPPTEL
How it was run: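 Ovine COX-1 from a commercial screening kit, tested with 0.1 µM arachidonic acid, which is below the saturating level. COX-derived PGH2 is reduced by SnCl2 to PGF2a, quantified by enzyme immunoassay with a broad prostaglandin antibody. At least triplicate.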

[4] = Inhibition of soybean lipoxygenase assessed as inhibition of sodium linolate conversion to 13-hydroperoxylinoleic acid after 4 mins by spectrophotometry; design: species or system Glycine max
Aspergillus niger [5] = assay: Fungicidal activity against Aspergillus niger ATCC 6275 after 72 hrs by serial subcultivation method; assay type: functional; conditions: ATCC 6275, 72 h
Aspergillus niger [6] = assay: Antifungal activity against Aspergillus niger ATCC 6275 after 72 hrs by serial dilution technique; assay type: functional; conditions: ATCC 6275, 72 h
How it was run: (§1)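 Serial dilution in malt broth; compounds from 1 mg/ml stocks in 5% DMSO; 72 h at 28 °C. MIC is the lowest concentration with no visible growth under a binocular microscope. Run in duplicate, repeated three times.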

Aspergillus fumigatus [7] = assay: Fungicidal activity against Aspergillus fumigatus after 72 hrs by serial subcultivation method; assay type: functional
Aspergillus flavus [8] = assay: Fungicidal activity against Aspergillus flavus ATCC 9643 after 72 hrs by serial subcultivation method; assay type: functional; conditions: ATCC 9643, 72 h
Trichoderma viride [9] = assay: Fungicidal activity against Trichoderma viride IAM 5061 after 72 hrs by serial subcultivation method; assay type: functional; conditions: IAM 5061, 72 h
Penicillium ochrochloron [10] = assay: Fungicidal activity against Penicillium ochrochloron ATCC 9112 after 72 hrs by serial subcultivation method; assay type: functional; conditions: ATCC 9112, 72 h
Aspergillus flavus [11] = assay: Antifungal activity against Aspergillus flavus ATCC 9643 after 72 hrs by serial dilution technique; assay type: functional; conditions: ATCC 9643, 72 h; how it was run: as §1
Talaromyces funiculosus [12] = assay: Fungicidal activity against Penicillium funiculosum ATCC 36839 after 72 hrs by serial subcultivation method; assay type: functional; conditions: ATCC 36839, 72 h
Aspergillus fumigatus [13] = assay: Antifungal activity against Aspergillus fumigatus after 72 hrs by serial dilution technique; assay type: functional; how it was run: as §1
Trichoderma viride [14] = assay: Antifungal activity against Trichoderma viride IAM 5061 after 72 hrs by serial dilution technique; assay type: functional; conditions: IAM 5061, 72 h; how it was run: as §1
Penicillium ochrochloron [15] = assay: Antifungal activity against Penicillium ochrochloron ATCC 9112 after 72 hrs by serial dilution technique; assay type: functional; conditions: ATCC 9112, 72 h; how it was run: as §1
Talaromyces funiculosus [16] = assay: Antifungal activity against Penicillium funiculosum ATCC 36839 after 72 hrs by serial dilution technique; assay type: functional; conditions: ATCC 36839, 72 h; how it was run: as §1
Escherichia coli [17] = assay: Bactericidal activity against Escherichia coli ATCC 35210 after 72 hrs by serial subcultivation method; assay type: functional; conditions: ATCC 35210, 72 h
Pseudomonas aeruginosa [18] = assay: Bactericidal activity against Pseudomonas aeruginosa ATCC 27853 after 72 hrs by serial subcultivation method; assay type: functional; conditions: ATCC 27853, 72 h
Listeria monocytogenes [19] = assay: Bactericidal activity against Listeria monocytogenes NCTC 7973 after 72 hrs by serial subcultivation method; assay type: functional; conditions: NCTC 7973, 72 h
Bacillus cereus [20] = assay: Bactericidal activity against Bacillus cereus clinical isolate after 72 hrs by serial subcultivation method; assay type: functional
Micrococcus flavus [21] = assay: Bactericidal activity against Micrococcus flavus ATCC 10240 after 72 hrs by serial subcultivation method; assay type: functional; conditions: ATCC 10240, 72 h
Staphylococcus aureus [22] = assay: Bactericidal activity against Staphylococcus aureus ATCC 6538 after 72 hrs by serial subcultivation method; assay type: functional; conditions: ATCC 6538, 72 h
Escherichia coli [23] = assay: Antibacterial activity against Escherichia coli ATCC 35210 after 24 hr by microdilution test; assay type: functional; conditions: ATCC 35210, 24 h
How it was run: (§2)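 Broth microdilution in LB medium, about 1.0×10^4 cfu per well; compounds from 1 mg/ml stocks in 5% DMSO. Incubated 24 h. MIC is the lowest concentration with no visible growth under a binocular microscope. Run in duplicate, repeated three times.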

Listeria monocytogenes [24] = assay: Antibacterial activity against Listeria monocytogenes NCTC 7973 after 24 hr by microdilution test; assay type: functional; conditions: NCTC 7973, 24 h; how it was run: as §2
Pseudomonas aeruginosa [25] = assay: Antibacterial activity against Pseudomonas aeruginosa ATCC 27853 after 24 hr by microdilution test; assay type: functional; conditions: ATCC 27853, 24 h; how it was run: as §2
Micrococcus flavus [26] = assay: Antibacterial activity against Micrococcus flavus ATCC 10240 after 24 hr by microdilution test; assay type: functional; conditions: ATCC 10240, 24 h; how it was run: as §2
Bacillus cereus [27] = assay: Antibacterial activity against Bacillus cereus clinical isolate after 24 hr by microdilution test; assay type: functional; how it was run: as §2
Staphylococcus aureus [28] = assay: Antibacterial activity against Staphylococcus aureus ATCC 6538 after 24 hr by microdilution test; assay type: functional; conditions: ATCC 6538, 24 h; how it was run: as §2

SMILES	Activity (Mus musculus [1])	inhibition in vivo at 10 µmol/kg (Mus musculus [2])	inhibition [3]	IC50 ([4]; read-out: IC50)	MFC (Aspergillus niger [5])	MIC (Aspergillus niger [6])	MFC (Aspergillus fumigatus [7])	MFC (Aspergillus flavus [8])	MFC (Trichoderma viride [9])	MFC (Penicillium ochrochloron [10])	MIC (Aspergillus flavus [11])	MFC (Talaromyces funiculosus [12])	MIC (Aspergillus fumigatus [13])	MIC (Trichoderma viride [14])	MIC (Penicillium ochrochloron [15])	MIC (Talaromyces funiculosus [16])	MBC (Escherichia coli [17])	MBC (Pseudomonas aeruginosa [18])	MBC (Listeria monocytogenes [19])	MBC (Bacillus cereus [20])	also measured
CN(C)c1ccc(/C=C2\S/C(=N/c3nccs3)NC2=O)cc1	Non-toxic	67.3%	50%	95 µM	15.2 µM (≈ 5.02 µg/mL)	15.2 µM (≈ 5.02 µg/mL)	15.2 µM (≈ 5.02 µg/mL)	15.2 µM (≈ 5.02 µg/mL)	15.2 µM (≈ 5.02 µg/mL)	15.2 µM (≈ 5.02 µg/mL)	15.2 µM (≈ 5.02 µg/mL)	15.2 µM (≈ 5.02 µg/mL)	15.2 µM (≈ 5.02 µg/mL)	7.6 µM (≈ 2.51 µg/mL)	7.6 µM (≈ 2.51 µg/mL)	7.6 µM (≈ 2.51 µg/mL)	15.2 µM (≈ 5.02 µg/mL)	60.6 µM (≈ 20 µg/mL)	60.6 µM (≈ 20 µg/mL)	15.2 µM (≈ 5.02 µg/mL)	MBC (Micrococcus flavus [21]): 15.2 µM (≈ 5.02 µg/mL); MBC (Staphylococcus aureus [22]): 60.6 µM (≈ 20 µg/mL); MIC (Escherichia coli [23]): 7.6 µM (≈ 2.51 µg/mL); MIC (Listeria monocytogenes [24]): 30.3 µM (≈ 10 µg/mL); MIC (Pseudomonas aeruginosa [25]): 30.3 µM (≈ 10 µg/mL); MIC (Micrococcus flavus [26]): 7.6 µM (≈ 2.51 µg/mL); MIC (Bacillus cereus [27]): 7.6 µM (≈ 2.51 µg/mL); MIC (Staphylococcus aureus [28]): 30.3 µM (≈ 10 µg/mL)
O=C1N/C(=N\c2nccs2)S/C1=C\c1ccc(Br)cc1	Non-toxic	42.2%	67%	66 µM	27.3 µM (≈ 10 µg/mL)	13.7 µM (≈ 5.02 µg/mL)	27.3 µM (≈ 10 µg/mL)	27.3 µM (≈ 10 µg/mL)	27.3 µM (≈ 10 µg/mL)	27.3 µM (≈ 10 µg/mL)	13.7 µM (≈ 5.02 µg/mL)	27.3 µM (≈ 10 µg/mL)	13.7 µM (≈ 5.02 µg/mL)	13.7 µM (≈ 5.02 µg/mL)	13.7 µM (≈ 5.02 µg/mL)	20.5 µM (≈ 7.51 µg/mL)	54.6 µM (≈ 20 µg/mL)	54.6 µM (≈ 20 µg/mL)	54.6 µM (≈ 20 µg/mL)	54.6 µM (≈ 20 µg/mL)	MBC (Micrococcus flavus [21]): 54.6 µM (≈ 20 µg/mL); MBC (Staphylococcus aureus [22]): 27.3 µM (≈ 10 µg/mL); MIC (Escherichia coli [23]): 27.3 µM (≈ 10 µg/mL); MIC (Listeria monocytogenes [24]): 27.3 µM (≈ 10 µg/mL); MIC (Pseudomonas aeruginosa [25]): 27.3 µM (≈ 10 µg/mL); MIC (Micrococcus flavus [26]): 27.3 µM (≈ 10 µg/mL); MIC (Bacillus cereus [27]): 20.5 µM (≈ 7.51 µg/mL); MIC (Staphylococcus aureus [28]): 13.7 µM (≈ 5.02 µg/mL)
COc1ccc2cc([C@H](C)C(=O)O)ccc2c1 [NAPROXEN]			46%																		inhibition (Mus musculus [2]): inactive; IC50 [4]: Not Active
